Measured values published in ChEMBL document CHEMBL1833805, “Histone deacetylase inhibitors from Burkholderia thailandensis” (2011).
The source made the active and inactive calls.

How the values were obtained:
Assay type in all cases: functional, organism-based
[1] = system: OVCAR-5; assay: Antitumor activity against human OVCAR5 cells implanted intraperitoneally in mouse assessed as inhibition of tumor cell growth at 1.6 to 2.4 mg/kg, ip administered on day 1 to 4 measured on day 5 by hollow fiber assay
In short: (§1)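 Human tumour cell lines from a standard 12-line panel encapsulated in polyvinylidene fluoride hollow fibres (500,000 Da exclusion), implanted intraperitoneally or subcutaneously in mice; drug given IP at 2.4 and 1.6 mg/kg/dose on days 1–4; fibres retrieved and viable cell mass determined day 5; T/C versus vehicle-only injected controls.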

[2] = system: Homo sapiens; assay: Antitumor activity against human OVRAC3 cells implanted intraperitoneally in mouse assessed as inhibition of tumor cell growth at 1.6 to 2.4 mg/kg, ip administered on day 1 to 4 measured on day 5 by hollow fiber assay; in short: as §1
[3] = system: NCI-H23; assay: Antitumor activity against human NCI-H23 cells implanted intraperitoneally in mouse assessed as inhibition of tumor cell growth at 1.6 to 2.4 mg/kg, ip administered on day 1 to 4 measured on day 5 by hollow fiber assay; in short: as §1
[4] = system: COLO 205; assay: Antitumor activity against human COLO205 cells implanted intraperitoneally in mouse assessed as inhibition of tumor cell growth at 1.6 to 2.4 mg/kg, ip administered on day 1 to 4 measured on day 5 by hollow fiber assay; in short: as §1
[5] = system: SW-620; assay: Antitumor activity against human SW620 cells implanted intraperitoneally in mouse assessed as inhibition of tumor cell growth at 1.6 to 2.4 mg/kg, ip administered on day 1 to 4 measured on day 5 by hollow fiber assay; in short: as §1
[6] = system: NCI-H522; assay: Antitumor activity against human NCI-H522 cells implanted intraperitoneally in mouse assessed as inhibition of tumor cell growth at 1.6 to 2.4 mg/kg, ip administered on day 1 to 4 measured on day 5 by hollow fiber assay; in short: as §1
[7] = system: U-251; assay: Antitumor activity against human U251 cells implanted intraperitoneally in mouse assessed as inhibition of tumor cell growth at 1.6 to 2.4 mg/kg, ip administered on day 1 to 4 measured on day 5 by hollow fiber assay; in short: as §1
[8] = system: MDA-MB-435; assay: Antitumor activity against human MDA-MB-435 cells implanted intraperitoneally in mouse assessed as inhibition of tumor cell growth at 1.6 to 2.4 mg/kg, ip administered on day 1 to 4 measured on day 5 by hollow fiber assay; in short: as §1
[9] = system: MDA-MB-231; assay: Antitumor activity against human MDA-MB-231 cells implanted intraperitoneally in mouse assessed as inhibition of tumor cell growth at 1.6 to 2.4 mg/kg, ip administered on day 1 to 4 measured on day 5 by hollow fiber assay; in short: as §1
[10] = system: LOX IMVI; assay: Antitumor activity against human LOXIMVI cells implanted intraperitoneally in mouse assessed as inhibition of tumor cell growth at 1.6 to 2.4 mg/kg, ip administered on day 1 to 4 measured on day 5 by hollow fiber assay; in short: as §1
[11] = system: SF-295; assay: Antitumor activity against human SF295 cells implanted intraperitoneally in mouse assessed as inhibition of tumor cell growth at 1.6 to 2.4 mg/kg, ip administered on day 1 to 4 measured on day 5 by hollow fiber assay; in short: as §1
[12] = system: UACC-62; assay: Antitumor activity against human UACC62 cells implanted intraperitoneally in mouse assessed as inhibition of tumor cell growth at 1.6 to 2.4 mg/kg, ip administered on day 1 to 4 measured on day 5 by hollow fiber assay; in short: as §1

Measured: TGI

C/C=C1\NC(=O)[C@H]2CSSCC/C=C/[C@H](CC(=O)N[C@H](C(C)C)C(=O)N2)OC(=O)[C@H](C(C)C)NC1=O
active: all assays above
